Source: PubChem BioAssay (several laboratories)
Compounds with a hit are over-represented: about 5.1% of the library has one in this group of screens.
STAT1 activator: activators of IFN-gamma induced STAT1 signaling; actives 2.6% (n = 200,000); activation (% of control), % at 5.5 µM; AID 932; NIH 3T3 STAT1-luciferase reporter, luminescence; 100% = IFN-gamma alone, no compound;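 active = activation above the screen-wide mean activation plus 3 SD, cut at about 130% in these data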
STAT3 activator: STAT3 signaling activation; activation (% of control), % at 5.6 µM; actives 0.91% (n = 190,000); U3A cells, IL-6 STAT3-luciferase reporter, luminescence; 100% = signal with IL-6 EC80 alone;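 active = activation above the screen-wide mean of compound activation plus 3 SD, cut at about 130% in these data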
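Material: human STAT1-deficient U3A cells with stable STAT3-luciferase reporter / Probe or stimulus: IL-6 stimulus at 33 ng/mL final / Schedule: 1 h compound pre-exposure, 6 h IL-6 stimulation, 37 °C / Technique: luminescence / Read-out basis: percent of IL-6-only median luminescence / Control set: IL-6-only high control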
STAT3 inh: reduces IL-6 driven STAT3 reporter signal. actives 0.89% (n = 190,000). inhibition, % at 5.5 µM. AID 862. U3A cells, IL-6 STAT3-luciferase reporter, luminescence; host cell line lacks STAT1;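 active = inhibition above the mean inhibition across all screened compounds plus 3 SD, cut at about 44% in these data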
APP 5'UTR act: activates APP 5'UTR luciferase reporter. actives 1% (n = 190,000). activation, % at 2 µM. SH-SY5Y APP 5'UTR luciferase reporter, luminescence; zero percent = DMSO vehicle wells;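 active = activation above a set limit, based on mean plus 3 SD of controls, cut at about 140% in these data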
STAT1 inh: STAT1 signaling inhibition. NIH 3T3 STAT1-luciferase reporter, IFN-gamma, luminescence. inhibition, % at 5.5 µM. actives 0.35% (n = 200,000);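 active = inhibition above a set limit, the mean inhibition across all tested compounds plus 3 SD, cut at about 34% in these data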
NF-kB neuron act: raises NF-kB expression in human neuronal cells. NF-kB reporter expression; active compounds read high. AID 1239. actives 1.6% (n = 190,000). fold change at 12.5 µM; in the data active = fold change above about 3.3
Numbers stand for hits.

Results for O=C(CSc1nnc(-c2ccccc2Cl)o1)Nc1ccccn1 ?
STAT1 activator: inactive; STAT3 activator: inactive; STAT3 inh: inactive; APP 5'UTR act: inactive; STAT1 inh: inactive; NF-kB neuron act: inactive

What do the screens show for `C/C(=N\NC(=O)c1ccccc1)c1cccc(Br)c1`?
STAT1 activator: inactive; STAT3 activator: inactive; STAT3 inh: inactive; APP 5'UTR act: inactive; STAT1 inh: inactive; NF-kB neuron act: inactive

How did O=C(Nc1ccc(Cl)cc1)C1=Cc2ccccc2OC1 do in these assays?
STAT1 activator: 143; STAT3 activator: inactive; STAT3 inh: inactive; APP 5'UTR act: 210; STAT1 inh: inactive; NF-kB neuron act: 9.2

What do the screens show for `O=c1[nH]c(N/N=C/c2ccc(O)cc2)nc2ccccc12`?
STAT1 activator: 144; STAT3 activator: inactive; STAT3 inh: inactive; APP 5'UTR act: inactive; STAT1 inh: inactive; NF-kB neuron act: inactive

What do the screens show for `CS(=O)(=O)c1ccc2nc(NC(=O)c3ccco3)sc2c1`?
STAT1 activator: 131; STAT3 activator: inactive; STAT3 inh: inactive; APP 5'UTR act: inactive; STAT1 inh: inactive; NF-kB neuron act: inactive

How did O=C(N/N=C\c1ccccc1)c1ccccc1-n1cccc1 do in these assays?
STAT1 activator: inactive; STAT3 activator: inactive; STAT3 inh: inactive; APP 5'UTR act: inactive; STAT1 inh: inactive; NF-kB neuron act: inactive

How did O=C(Nc1ccc(CN2CCOCC2)cc1)c1cccc(-c2cc3ccccc3oc2=O)c1 do in these assays?
STAT1 activator: inactive; STAT3 activator: inactive; STAT3 inh: inactive; APP 5'UTR act: inactive; STAT1 inh: inactive; NF-kB neuron act: inactive

What do the screens show for `O=C(Nc1cccc(Br)c1)c1cc2ccccc2o1`?
STAT1 activator: 142; STAT3 activator: inactive; STAT3 inh: inactive; APP 5'UTR act: 158; STAT1 inh: inactive; NF-kB neuron act: 5.7

How did CCOc1ccccc1-n1c(=O)c2ccccc2c2ccccc2c1=O do in these assays?
STAT1 activator: inactive; STAT3 activator: inactive; STAT3 inh: inactive; APP 5'UTR act: inactive; STAT1 inh: inactive; NF-kB neuron act: inactive

How did Nc1ccc2nc(NC(=O)C3CCCCC3)sc2c1 do in these assays?
STAT1 activator: 146; STAT3 activator: inactive; STAT3 inh: inactive; APP 5'UTR act: inactive; STAT1 inh: inactive; NF-kB neuron act: 4.8

What do the screens show for `O=C(Nc1nccs1)C(=O)c1c[nH]c2ccccc12`?
STAT1 activator: 132.9; STAT3 activator: 136.3; STAT3 inh: inactive; APP 5'UTR act: inactive; STAT1 inh: inactive; NF-kB neuron act: inactive

Results for COc1ccc2occ(C(=O)c3ccccc3)c2c1 ?
STAT1 activator: 135; STAT3 activator: inactive; STAT3 inh: inactive; APP 5'UTR act: inactive; STAT1 inh: inactive; NF-kB neuron act: inactive

What do the screens show for `CC(NS(=O)(=O)c1cccc(Cl)c1)C(=O)Nc1ccc(-c2nc3ccccc3s2)cc1` (stereo unspecified)?
STAT1 activator: inactive; STAT3 activator: inactive; STAT3 inh: inactive; APP 5'UTR act: inactive; STAT1 inh: inactive; NF-kB neuron act: inactive

Results for CCOc1ccc2nc(SCC(=O)N(C)C3CCS(=O)(=O)C3)[nH]c2c1 (stereo unspecified) ?
STAT1 activator: inactive; STAT3 activator: inactive; STAT3 inh: inactive; APP 5'UTR act: inactive; STAT1 inh: inactive; NF-kB neuron act: inactive

How did COc1ccc(CSc2ncnc3sccc23)cc1F do in these assays?
STAT1 activator: inactive; STAT3 activator: inactive; STAT3 inh: inactive; APP 5'UTR act: inactive; STAT1 inh: inactive

What do the screens show for `Cc1ccc(C(=O)NCC(=O)OCC(=O)c2cc(C)n(Cc3ccco3)c2C)cc1`?
STAT1 activator: inactive; STAT3 activator: inactive; STAT3 inh: inactive; APP 5'UTR act: inactive; STAT1 inh: inactive; NF-kB neuron act: inactive

What do the screens show for `O=c1c2ccccc2oc2nc3ccn(Cc4ccncc4)c(=O)c3cc12`?
STAT1 activator: inactive; STAT3 activator: inactive; STAT3 inh: inactive; APP 5'UTR act: inactive; STAT1 inh: inactive; NF-kB neuron act: inactive

How did O=C(c1cnn2c(C(F)(F)F)cc(-c3ccccc3)nc12)N1CCCCC1c1cccnc1 (stereo unspecified) do in these assays?
STAT1 activator: inactive; STAT3 activator: inactive; STAT3 inh: inactive; APP 5'UTR act: inactive; STAT1 inh: inactive; NF-kB neuron act: inactive

Results for CC(/C=C/c1ccccc1F)=N\NC(=O)c1ccccc1 ?
STAT1 activator: 133; STAT3 activator: inactive; STAT3 inh: inactive; APP 5'UTR act: inactive; STAT1 inh: inactive; NF-kB neuron act: inactive

What do the screens show for `COc1cccc(C2=NOC(C(=O)N3CCOCC3)C2)c1` (stereo unspecified)?
STAT1 activator: 133.0; STAT3 activator: inactive; STAT3 inh: inactive; APP 5'UTR act: inactive; STAT1 inh: inactive; NF-kB neuron act: inactive

Results for O=C(CCCc1cccs1)Nc1nc2c(s1)CCCC2 ?
STAT1 activator: inactive; STAT3 activator: 133; STAT3 inh: inactive; APP 5'UTR act: inactive; STAT1 inh: inactive; NF-kB neuron act: inactive

Results for CNC(=S)N/N=C/c1ccc(C(C)C)cc1 ?
STAT1 activator: 129; STAT3 activator: inactive; STAT3 inh: inactive; APP 5'UTR act: inactive; STAT1 inh: inactive

What do the screens show for `Cc1cccc(NC(=S)NNC(=O)c2ccc3c(c2)OCO3)c1`?
STAT1 activator: inactive; STAT3 activator: inactive; STAT3 inh: inactive; APP 5'UTR act: inactive; STAT1 inh: inactive; NF-kB neuron act: inactive

How did CCc1cc2c(=O)n(CC(=O)NCCc3ccc(OC)c(OC)c3)cnc2s1 do in these assays?
STAT1 activator: inactive; STAT3 activator: inactive; STAT3 inh: inactive; APP 5'UTR act: inactive; STAT1 inh: inactive; NF-kB neuron act: inactive

How did COCCCNC(=O)COc1ccc(Br)cc1Cl do in these assays?
STAT1 activator: 139; STAT3 activator: inactive; STAT3 inh: inactive; APP 5'UTR act: inactive; STAT1 inh: inactive; NF-kB neuron act: inactive

What do the screens show for `O=C(Nc1nnc(C2CCCCC2)s1)c1ccco1`?
STAT1 activator: 130; STAT3 activator: inactive; STAT3 inh: inactive; APP 5'UTR act: inactive; STAT1 inh: inactive; NF-kB neuron act: inactive

How did COc1ccc(Cl)cc1-c1nc(-c2ccncc2)no1 do in these assays?
STAT1 activator: inactive; STAT3 activator: inactive; STAT3 inh: inactive; APP 5'UTR act: inactive; STAT1 inh: inactive; NF-kB neuron act: inactive

What do the screens show for `CC1CN(C2CCN(C(=O)c3ccccc3Cl)CC2)CC(C)O1` (stereo unspecified)?
STAT1 activator: inactive; STAT3 activator: inactive; STAT3 inh: inactive; APP 5'UTR act: inactive; STAT1 inh: inactive; NF-kB neuron act: inactive

Results for O=C(Nc1ccc(Cl)cc1)OCc1ccccn1 ?
STAT1 activator: 144; STAT3 activator: inactive; STAT3 inh: inactive; APP 5'UTR act: inactive; STAT1 inh: inactive; NF-kB neuron act: inactive

What do the screens show for `N#Cc1cc2c(nc1SCC(=O)Nc1nccs1)CCCCC2`?
STAT1 activator: inactive; STAT3 activator: inactive; STAT3 inh: inactive; APP 5'UTR act: 195; STAT1 inh: inactive; NF-kB neuron act: inactive

What do the screens show for `Cn1c(SCc2ccccc2F)nc2cccnc21`?
STAT1 activator: 137.3; STAT3 activator: inactive; STAT3 inh: inactive; APP 5'UTR act: 141.1; STAT1 inh: inactive; NF-kB neuron act: 3.36
